Measurements as given in ChEMBL document CHEMBL1131138, “A novel class of orally active non-peptide bradykinin B2 receptor antagonists. 3. Discovering bioisosteres of the imidazo[1,2-a] pyridine moiety” (J Med Chem, 1998).

Key:
B2 bradykinin receptor [1] = biological target: T1, B2 bradykinin receptor (Homo sapiens, UniProt P30411); assay: Inhibition specific binding of [3H]BK (1.0 nM) to human Bradykinin receptor B2 which was expressed in CHO (Chinese hamster ovary) cells by 50%.; format: cell-based
T1 sequence (P30411 whole entry): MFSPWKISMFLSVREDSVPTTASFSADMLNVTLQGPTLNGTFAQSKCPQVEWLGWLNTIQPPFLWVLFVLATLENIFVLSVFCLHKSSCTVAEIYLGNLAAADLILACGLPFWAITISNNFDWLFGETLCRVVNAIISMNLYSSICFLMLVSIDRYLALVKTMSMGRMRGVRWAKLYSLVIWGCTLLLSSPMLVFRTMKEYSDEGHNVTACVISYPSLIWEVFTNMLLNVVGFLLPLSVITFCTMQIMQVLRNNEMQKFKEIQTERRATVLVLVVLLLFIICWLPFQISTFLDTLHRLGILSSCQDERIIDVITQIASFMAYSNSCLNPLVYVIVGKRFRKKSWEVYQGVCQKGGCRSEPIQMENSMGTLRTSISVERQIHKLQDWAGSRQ
Method in brief: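 CHO (dhfr−) cells stably expressing human B2 receptor, seeded at 3.0 × 10^4 cells/well and cultured 1 day. Whole cells incubated with 1.0 nM [3H]BK plus compound for 2 h at 4 °C in HEPES/N-methyl-D-glucamine buffer pH 7.2 with bacitracin, enalaprilat and BSA. Washed, solubilized in SDS/NaOH and counted. Nonspecific binding with 1 μM BK; DMSO below 3%; three experiments.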

Cavia porcellus [2] = assay: Inhibition of Bradykinin induced Bronchoconstriction in anaesthetized guinea pig at 0.32mg/kg, po; format: functional
Method in brief: (§1)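 Male Hartley guinea pigs (470–750 g), fasted overnight, anesthetized with ip pentobarbital (30 mg/kg) and ventilated at 10 mL/kg, 60 breaths/min. Given alcuronium (0.5 mg/kg iv) and propranolol (10 mg/kg sc). BK 5 μg/kg iv, with bronchoconstriction read as peak pulmonary insufflation pressure (modified Konzett–Rössler).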

Cavia porcellus [3] = assay: In vivo inhibition of Bradykinin induced Bronchoconstriction in anaesthetized guinea pig following 1 mg/kg p.o.; format: functional; settings: route oral; method in brief: as §1
B2 bradykinin receptor [4] = biological target: T2, B2 bradykinin receptor (Cavia porcellus, UniProt O70526); assay: Concentration required to inhibit specific binding of [ 3H]BK (0.06 nM) to Bradykinin receptor B2 in guinea pig ileum membrane preparations by 50%.; format: cell membranes
T2 sequence (O70526 whole entry): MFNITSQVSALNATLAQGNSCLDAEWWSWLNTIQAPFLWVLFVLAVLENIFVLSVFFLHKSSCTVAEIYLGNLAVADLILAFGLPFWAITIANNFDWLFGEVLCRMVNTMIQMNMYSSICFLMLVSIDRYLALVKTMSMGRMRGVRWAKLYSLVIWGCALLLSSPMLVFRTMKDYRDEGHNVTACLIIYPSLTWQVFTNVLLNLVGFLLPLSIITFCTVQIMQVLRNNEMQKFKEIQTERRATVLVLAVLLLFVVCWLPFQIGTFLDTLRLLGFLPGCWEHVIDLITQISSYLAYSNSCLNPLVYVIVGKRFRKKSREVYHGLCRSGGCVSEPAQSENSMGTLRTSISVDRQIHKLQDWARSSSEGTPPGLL
Method in brief: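 Ileal membranes from male Hartley guinea pigs (0.2 mg protein/mL) in TES buffer pH 6.8 with phenanthroline, bacitracin, DTT, captopril and BSA. Incubated with 0.06 nM [3H]BK plus compound for 60 min at room temperature, then filtered through GF/B and counted by scintillation.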

B2 bradykinin receptor [5] = biological target: T1, B2 bradykinin receptor; assay: Concentration required to inhibit specific binding of [3H]BK (1.2 nM) to A-431 cells (human epidermoid carcinoma) which express Bradykinin receptor B2 by 50%.; format: cell-based

SMILES | IC50 (B2 bradykinin receptor [1]) [nM] | inhibition in vivo at 0.32 mg/kg (Cavia porcellus [2]) [%] | inhibition in vivo at 1 mg/kg (Cavia porcellus [3]) [%] | IC50 (B2 bradykinin receptor [4]) [nM] | IC50 (B2 bradykinin receptor [5]) [nM]
Cc1ccc2cccc(OCc3c(Cl)ccc(N(C)C(=O)CNC(=O)/C=C/c4ccc(N5CCCC5=O)nc4)c3Cl)c2n1 | 5.2 | 68.6 | 89.9 | 0.13 | 
Cc1ccc2cccc(OCc3c(Cl)ccc(N(C)C(=O)CNC(=O)/C=C/c4ccccc4)c3Cl)c2n1 | 340 |  | 25.2 | 0.69 | 
CNC(=O)c1ccc(/C=C/C(=O)NCC(=O)N(C)c2ccc(Cl)c(COc3cccc4c3nc(C)n4C)c2Cl)cc1 | 67 |  |  | 9.1 | 43
CNC(=O)c1ccc(/C=C/C(=O)NCC(=O)N(C)c2ccc(Cl)c(COc3cccnc3-n3c(C)ccc3C)c2Cl)cc1 | 2000 |  |  | 350 | 3500
CNC(=O)c1ccc(/C=C/C(=O)NCC(=O)N(C)c2ccc(Cl)c(COc3cccc4cnc(C)cc34)c2Cl)cc1 |  |  |  | > 10000 | > 10000
CNC(=O)c1ccc(/C=C/C(=O)NCC(=O)N(C)c2ccc(C)c(COc3cccc4ccc(C)nc34)c2C)cc1 | 4.8 | 79 | 90.5 | 0.97 | 
CC(=O)Nc1ccc(/C=C/C(=O)NCC(=O)N(C)c2ccc(Cl)c(COc3cccc4ccc(C)nc34)c2Cl)cn1 [FR-173657] | 1.4 | 73.2 | 94.4 | 0.46 | 
CNC(=O)c1ccc(/C=C/C(=O)NCC(=O)N(C)c2ccc(Cl)c(COc3cccc4nc(C)cnc34)c2Cl)cc1 | 2900 |  |  | 170 | 4300
CNC(=O)c1ccc(/C=C/C(=O)NCC(=O)N(C)c2ccc(Cl)c(COc3cccc4oc(C)nc34)c2Cl)cc1 | 1100 |  |  | 380 | 860
CC(=O)Nc1ccc(/C=C/C(=O)NCC(=O)N(C)c2ccc(C)c(COc3cccc4ccc(C)nc34)c2C)cn1 | 8.5 | 55.5 | 98.2 | 0.82 | 
Cc1ccc2cccc(OCc3c(Cl)ccc(N(C)C(=O)CNC(=O)/C=C/c4cccnc4)c3Cl)c2n1 | 470 | 63.7 | 97.2 | 0.79 | 
Cc1ccc2cccc(OCc3c(Cl)ccc(N(C)C(=O)CNC(=O)/C=C/c4ccc(N5CCCC5=O)cc4)c3Cl)c2n1 | 3.2 | 44.7 | 85.3 | 0.55 | 
Cc1ccc2cccc(OCc3c(Cl)ccc(N(C)C(=O)CNC(=O)/C=C/c4ccc(NC(=O)c5ccncc5)nc4)c3Cl)c2n1 | 2.8 |  | 68.8 | 3.3 | 
Cc1ccc2cccc(OCc3c(Cl)ccc(N(C)C(=O)CNC(=O)/C=C/c4ccc(C(=O)Nc5ccncc5)nc4)c3Cl)c2n1 | 2.5 |  | 60 | 15 | 
Cc1ccc2cccc(OCc3c(Cl)ccc(N(C)C(=O)CNC(=O)/C=C/c4ccc(/C=C/c5ccncc5)nc4)c3Cl)c2n1 | 0.51 | 43.6 | 87.3 | 0.76 | 
COc1nc2c(OCc3c(C)ccc(N(C)C(=O)CNC(=O)/C=C/c4ccc(NC(C)=O)nc4)c3C)cccc2n1C | 8.5 | 75.2 | 98.4 | 0.94 | 
Cc1ccc2cccc(OCc3c(Cl)ccc(N(C)C(=O)CNC(=O)/C=C/c4ccc(C(=O)N(C)C)cc4)c3Cl)c2n1 | 3.9 | 50.8 | 89.7 | 1.3 | 
CNC(=O)c1ccc(/C=C/C(=O)NCC(=O)N(C)c2ccc(Cl)c(COc3cccc4ccc(C)nc34)c2Cl)cn1 | 4.6 | 68.4 | 93.9 | 0.68 | 
Cc1ccc2cccc(OCc3c(Cl)ccc(N(C)C(=O)CNC(=O)/C=C/c4cccc(C(=O)N(C)C)c4)c3Cl)c2n1 |  |  |  | 1.1 | 14
CNC(=O)c1ccc(/C=C/C(=O)NCC(=O)N(C)c2ccc(Cl)c(COCc3cccc(C)n3)c2Cl)cc1 | > 10000 |  |  | > 10000 | > 10000
COc1nc2c(OCc3c(Cl)ccc(N(C)C(=O)CNC(=O)/C=C/c4ccc(C(=O)N(C)C)cc4)c3Cl)cccc2n1C | 14 |  | 87.7 | 0.94 | 
CNC(=O)c1ccc(/C=C/C(=O)NCC(=O)N(C)c2ccc(Cl)c(COc3cccc4cnc(C)nc34)c2Cl)cc1 | 56 |  |  | 110 | 59
Cc1ccc2cccc(OCc3c(Cl)ccc(N(C)C(=O)CNC(=O)/C=C/c4ccc(C(=O)Nc5ccncc5)cc4)c3Cl)c2n1 | 1.8 |  | 29.5 | 1.1 | 
CNC(=O)c1ccc(/C=C/C(=O)NCC(=O)N(C)c2ccc(Cl)c(COc3ccc4ccc(C)nc4c3)c2Cl)cc1 |  |  |  | > 10000 | > 10000
Cc1ccc2cccc(OCc3c(C)ccc(N(C)C(=O)CNC(=O)/C=C/c4ccc(N5CCCC5=O)cc4)c3C)c2n1 | 9.3 | 75.7 | 94.9 | 0.47 | 
Cc1ccc2cccc(OCc3c(Cl)ccc(N(C)C(=O)CNC(=O)/C=C/c4ccc(C(=O)Nc5cccnc5)cc4)c3Cl)c2n1 | 7.5 |  | 46.8 | 0.62 | 
CC(=O)Nc1ccc(/C=C/C(=O)NCC(=O)N(C)c2ccc(Cl)c(COc3cccc4ccc(C)nc34)c2Cl)cc1 | 1.9 | 33.2 | 80 | 0.5 | 
COc1nc2c(OCc3c(Cl)ccc(N(C)C(=O)CNC(=O)/C=C/c4ccc(NC(C)=O)nc4)c3Cl)cccc2n1C | 4.2 |  | 55.4 | 0.65 | 
CNC(=O)c1ccc(/C=C/C(=O)NCC(=O)N(C)c2ccc(Cl)c(COc3cccc4ncc(C)nc34)c2Cl)cc1 | 5.2 |  |  | 1 | 3.1
Cc1cnc2cccc(OCc3c(C)ccc(N(C)C(=O)CNC(=O)/C=C/c4ccc(N5CCCC5=O)cc4)c3C)c2n1 | 46 |  |  | 2.4 | 
